The source made the active and inactive calls. The rule behind the calls is not given here.
Assays:
[1] = test system: Rattus norvegicus; test: Induction of catalepsy in rats when administered perorally; type: functional; conditions: po
[2] = test system: Rattus norvegicus; test: Reversal of trifluoperazine-induced catalepsy in rats when administered perorally; Inactive, maximum dose examined was 20 mg/Kg; type: functional, organism-based
[3] = test system: Rattus norvegicus; test: Blockade of Sidman-avoidance activity in rats when administered perorally; type: functional
Method in brief: (§1)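 Rats trained in once-daily Sidman sessions until stable; non-learners after 3 days replaced. Twelve rats dosed 30 min before session. Each rat compared with mean of its previous three drug-free days by paired t test. Testing continued to minimally effective dose; maximum usually 100 mg/kg. MED is mean over 12 animals.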

[4] = test system: Mus musculus; test: Blockade of apomorphine-induced climbing in mice when administered perorally
[5] = target: T1, Serotonin 1 (5-HT1) receptor (Rattus norvegicus, UniProt P28564+P30940+P19327+P28565); test: Ability to bind at 5-hydroxytryptamine 1 receptor of rat hippocampus by displacing [3H]5-HT; type: tissue-based
Method in brief: (§2)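 Rat receptor radioligand displacement, five test-ligand concentrations used to calculate IC50, each assay in duplicate. Some compounds determined four times (in duplicate), with mean IC50 reported.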

[6] = target: T2, Adrenergic receptor alpha-1 (Rattus norvegicus, UniProt P15823+P23944+P43140); test: Ability to bind at Alpha-1 adrenergic receptor by displacing [3H]WB-4101; type: protein assay
T2 sequence (P15823 whole entry): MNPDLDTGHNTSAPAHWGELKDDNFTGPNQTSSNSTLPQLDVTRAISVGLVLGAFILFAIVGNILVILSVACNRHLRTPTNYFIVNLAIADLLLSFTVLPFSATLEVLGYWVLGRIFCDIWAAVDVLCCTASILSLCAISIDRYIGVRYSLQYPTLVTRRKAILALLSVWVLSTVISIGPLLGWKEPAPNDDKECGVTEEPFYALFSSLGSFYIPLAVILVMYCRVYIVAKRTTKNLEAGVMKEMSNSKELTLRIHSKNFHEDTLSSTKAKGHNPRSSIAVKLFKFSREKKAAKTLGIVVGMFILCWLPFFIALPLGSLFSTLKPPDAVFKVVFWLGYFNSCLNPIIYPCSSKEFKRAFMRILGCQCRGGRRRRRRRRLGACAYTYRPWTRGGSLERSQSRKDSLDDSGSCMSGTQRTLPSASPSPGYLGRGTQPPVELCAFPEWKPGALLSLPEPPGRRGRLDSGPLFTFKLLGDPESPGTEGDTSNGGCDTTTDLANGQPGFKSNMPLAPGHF
T2 sequence (P23944 whole entry): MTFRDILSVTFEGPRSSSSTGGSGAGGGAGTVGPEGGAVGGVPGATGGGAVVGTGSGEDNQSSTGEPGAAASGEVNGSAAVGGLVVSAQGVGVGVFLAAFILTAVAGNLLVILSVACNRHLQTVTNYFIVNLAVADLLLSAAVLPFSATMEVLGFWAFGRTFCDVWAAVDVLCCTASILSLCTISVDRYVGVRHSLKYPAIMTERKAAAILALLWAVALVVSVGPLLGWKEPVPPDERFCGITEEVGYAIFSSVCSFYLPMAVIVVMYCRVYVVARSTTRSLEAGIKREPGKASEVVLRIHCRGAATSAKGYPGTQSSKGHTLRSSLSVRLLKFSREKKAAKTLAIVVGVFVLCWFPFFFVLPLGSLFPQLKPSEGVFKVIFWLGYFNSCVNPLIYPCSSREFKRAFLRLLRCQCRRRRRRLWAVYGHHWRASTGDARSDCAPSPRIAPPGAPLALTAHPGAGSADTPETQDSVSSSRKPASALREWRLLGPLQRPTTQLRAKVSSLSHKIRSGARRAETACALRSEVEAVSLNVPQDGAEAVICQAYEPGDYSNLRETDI
T2 sequence (P43140 whole entry): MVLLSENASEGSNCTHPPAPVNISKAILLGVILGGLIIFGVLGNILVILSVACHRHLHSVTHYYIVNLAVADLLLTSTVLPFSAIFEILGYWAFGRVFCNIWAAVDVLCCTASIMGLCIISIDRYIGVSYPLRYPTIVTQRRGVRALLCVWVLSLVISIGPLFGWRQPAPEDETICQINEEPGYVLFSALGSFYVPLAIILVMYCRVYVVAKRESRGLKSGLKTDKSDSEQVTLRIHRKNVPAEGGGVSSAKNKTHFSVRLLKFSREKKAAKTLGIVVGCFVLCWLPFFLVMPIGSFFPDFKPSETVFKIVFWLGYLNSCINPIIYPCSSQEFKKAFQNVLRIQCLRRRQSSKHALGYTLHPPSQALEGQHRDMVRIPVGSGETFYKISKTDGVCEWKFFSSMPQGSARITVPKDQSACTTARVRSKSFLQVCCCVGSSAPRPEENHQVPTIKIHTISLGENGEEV

[7] = target: T3, D(2) dopamine receptor (Rattus norvegicus, UniProt P61169); test: Ability to bind at dopamine receptor D2 of rat corpus striatum by displacing [3H]spiperone
[8] = test system: Rattus norvegicus; test: Blockade of apomorphine-induced stereotypy in rats when administered perorally; type: functional; conditions: po
[9] = test system: Rattus norvegicus; test: Reversal of trifluoperazine-induced catalepsy in rats when administered perorally; Inactive; type: functional, organism-based
[10] = test system: Rattus norvegicus; test: Conditioned avoidance response (CAR) when administered perorally; type: functional; conditions: po
[11] = test system: Rattus norvegicus; test: Blockade of Sidman-avoidance activity in rats when administered perorally; Inactive; type: functional, organism-based; method in brief: as §1
[12] = target: T4, Serotonin 2 (5-HT2) receptor (Rattus norvegicus, UniProt P30994+P08909+P14842); test: Ability to bind at 5-hydroxytryptamine 2 receptor of rat cortex by displacing [3H]spiperone
[13] = target: T1, Serotonin 1 (5-HT1) receptor; test: Ability to bind at serotonin 5-hydroxytryptamine 1 receptor of rat hippocampus by displacing [3H]5-HT; type: tissue-based
[14] = target: T2, Adrenergic receptor alpha-1; test: Ability to bind at alpha-1 adrenergic receptor by displacing [3H]WB-4101; type: protein assay; method in brief: as §2
[15] = target: T5, Adrenergic receptor alpha-2 (Rattus norvegicus, UniProt P22086+P19328+P22909); test: Ability to bind at alpha-2 adrenergic receptor by displacing [3H]clonidine; type: protein assay
T5 sequence (P22086 whole entry): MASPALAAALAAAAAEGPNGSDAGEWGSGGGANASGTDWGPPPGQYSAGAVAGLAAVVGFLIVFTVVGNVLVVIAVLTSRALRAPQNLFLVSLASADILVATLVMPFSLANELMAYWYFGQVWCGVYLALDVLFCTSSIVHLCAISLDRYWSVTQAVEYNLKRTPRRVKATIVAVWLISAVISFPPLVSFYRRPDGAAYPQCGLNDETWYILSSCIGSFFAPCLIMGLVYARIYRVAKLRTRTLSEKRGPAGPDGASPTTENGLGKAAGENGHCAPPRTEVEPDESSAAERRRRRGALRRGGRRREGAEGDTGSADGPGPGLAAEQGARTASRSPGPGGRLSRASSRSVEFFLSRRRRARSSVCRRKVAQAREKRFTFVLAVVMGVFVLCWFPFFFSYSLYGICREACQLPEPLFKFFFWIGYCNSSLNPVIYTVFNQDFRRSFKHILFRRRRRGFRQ
T5 sequence (P19328 whole entry): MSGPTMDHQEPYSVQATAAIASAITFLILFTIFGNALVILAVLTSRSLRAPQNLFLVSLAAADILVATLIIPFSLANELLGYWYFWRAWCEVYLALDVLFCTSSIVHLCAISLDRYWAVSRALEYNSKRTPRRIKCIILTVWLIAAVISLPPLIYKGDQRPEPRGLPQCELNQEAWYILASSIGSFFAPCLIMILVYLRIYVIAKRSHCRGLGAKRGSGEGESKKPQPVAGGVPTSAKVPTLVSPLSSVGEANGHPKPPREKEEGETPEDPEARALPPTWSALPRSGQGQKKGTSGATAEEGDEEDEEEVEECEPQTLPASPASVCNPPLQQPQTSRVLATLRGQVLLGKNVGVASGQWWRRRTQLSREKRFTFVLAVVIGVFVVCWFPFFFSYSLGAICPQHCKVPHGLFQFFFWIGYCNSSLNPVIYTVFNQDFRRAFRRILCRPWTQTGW
T5 sequence (P22909 whole entry): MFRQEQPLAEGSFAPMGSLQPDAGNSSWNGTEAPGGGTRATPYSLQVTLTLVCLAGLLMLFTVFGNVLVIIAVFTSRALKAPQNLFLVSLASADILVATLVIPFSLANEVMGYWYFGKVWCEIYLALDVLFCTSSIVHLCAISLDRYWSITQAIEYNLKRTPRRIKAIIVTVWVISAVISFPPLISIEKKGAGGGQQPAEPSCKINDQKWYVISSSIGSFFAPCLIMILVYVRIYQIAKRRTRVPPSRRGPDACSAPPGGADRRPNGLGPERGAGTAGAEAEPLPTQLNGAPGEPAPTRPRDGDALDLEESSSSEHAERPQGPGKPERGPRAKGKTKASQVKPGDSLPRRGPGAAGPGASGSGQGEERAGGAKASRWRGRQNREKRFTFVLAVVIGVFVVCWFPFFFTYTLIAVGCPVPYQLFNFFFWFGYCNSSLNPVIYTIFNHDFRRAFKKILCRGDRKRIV

[16] = target: T3, D(2) dopamine receptor; test: Ability to bind at Dopamine receptor D2 of rat corpus striatum by displacing [3H]spiperone; method in brief: as §2
[17] = test system: Rattus norvegicus; test: Approximate effective dose (AED) in inhibition of spontaneous motor activity when administered perorally; type: functional
Method in brief: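 Three groups of five animals, each group at a different dose. Mean log activity count per group compared with vehicle controls, and the difference plotted against log dose. AED taken at the dose giving a 0.3 log-unit (about 2-fold) difference from control.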

[18] = target: T4, Serotonin 2 (5-HT2) receptor; test: Ability to bind at serotonin 5-hydroxytryptamine 2 receptors of rat cortex by displacing [3H]spiperone

T3 sequence (P61169 whole entry): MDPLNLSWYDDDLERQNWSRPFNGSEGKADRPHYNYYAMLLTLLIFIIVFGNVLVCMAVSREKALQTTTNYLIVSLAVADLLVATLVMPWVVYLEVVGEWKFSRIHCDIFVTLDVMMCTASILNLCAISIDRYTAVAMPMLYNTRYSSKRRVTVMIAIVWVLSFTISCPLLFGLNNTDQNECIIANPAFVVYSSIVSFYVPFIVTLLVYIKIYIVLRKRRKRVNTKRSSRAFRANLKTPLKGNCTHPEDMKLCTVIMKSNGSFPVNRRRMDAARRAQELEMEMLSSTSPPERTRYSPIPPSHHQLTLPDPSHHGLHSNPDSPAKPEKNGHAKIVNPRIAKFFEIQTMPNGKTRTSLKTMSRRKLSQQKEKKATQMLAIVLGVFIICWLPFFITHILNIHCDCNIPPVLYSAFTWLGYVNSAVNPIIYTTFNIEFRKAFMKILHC

Row | SMILES | ED50 [1] [mg/kg] | ED50 [2] | MED50 [3] [mg/kg] | MED50 [4] [mg/kg] | IC50 [5] [nM] | IC50 [6] [nM] | IC50 [7] [nM] | ED50 [8] [mg/kg] | ED50 [9] | ED50 [10] [mg/kg] | MED50 [11] | IC50 [12] [nM] | IC50 [13] [nM] | IC50 [14] [nM] | IC50 [15] [nM] | IC50 [16] [nM] | AED [17] [mg/kg] | IC50 [18] [nM]
1 | CN1CCN(C2=Nc3cc(Cl)ccc3Nc3ccccc32)CC1 [CLOZAPINE] | > 200 | inactive | 50 | 10 |  |  |  |  |  |  |  |  |  |  |  |  |  | 
2 | Cl.O=C1SC2(CCCC2)C(=O)N1CCCCN1CCN(c2nccc3ccsc23)CC1 |  |  |  |  | 3.7 | 36.8 | 418 | 46.7 | inactive | 43.1 | inactive | 20.2 |  |  |  |  |  | 
3 | Cl.c1cc2occc2c(N2CCNCC2)n1 |  |  |  |  |  |  |  |  |  | 7.3 |  |  | 150 | 426 | 144 | > 1000 | 10.7 | 377

From ChEMBL document CHEMBL1124475, “The thieno[3,2-c]pyridine and furo[3,2-c]pyridine rings: new pharmacophores with potential antipsychotic activity” (J Med Chem, 1989)
